# Screening data as filed in PubChem.
# A selection: hits, their analogues and other compounds. The true share with any hit is near 4.9%.
# NF-kB neuron act: activators of NF-kB expression in neurons, primary screen, cell-based, HTS; fold change at 12.5 µM; actives 1.6% (n = 190,000); human neuronal cells, NF-kB reporter expression; hits give high values; in the data active = fold change above about 3.3
# STAT1 act: STAT1 signaling activators, primary screen, cell-based, HTS, luciferase reporter; activation (% of control), % at 5.5 µM; NIH 3T3 STAT1-luciferase reporter, IFN-gamma, luminescence; 100% = IFN-gamma alone, no compound; actives 2.6% (n = 200,000);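 active = activation above the screen-wide mean activation plus 3 SD, cut at about 130% in these data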;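 note: raw ratio to IFN-gamma control signal so 100% means no change and 0% no light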
# STAT1 inh: STAT1 signaling inhibitors, primary screen, cell-based, HTS, luciferase reporter; actives 0.35% (n = 200,000); NIH 3T3 STAT1-luciferase reporter, IFN-gamma, luminescence; AID 920, 2007; inhibition, % at 5.5 µM;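 active = inhibition above a set limit, the mean inhibition across all tested compounds plus 3 SD, cut at about 34% in these data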;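 note: 0% = IFN-gamma with DMSO and 100% = IFN-gamma with 300 µM nifuroxazide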
# STAT3 blocker: IL-6 driven STAT3 reporter inhibitors, primary screen, U3A cells, luciferase, luminescence, MLSCN library. IL-6 STAT3-luciferase reporter; host cell line lacks STAT1. inhibition, % at 5.5 µM. actives 0.89% (n = 190,000). AID 862, 2007;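 active = inhibition above the mean inhibition across all screened compounds plus 3 SD, cut at about 44% in these data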;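 note: 0% = DMSO only wells and 100% = 100 µM nifuroxazide control wells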
# STAT3 act: IL-6 driven STAT3 reporter potentiators, primary screen, U3A cells, luciferase, luminescence, MLSCN library; IL-6 STAT3-luciferase reporter; 100% = signal with IL-6 EC80 alone; actives 0.91% (n = 190,000); activation (% of control), % at 5.6 µM;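 active = activation above the screen-wide mean of compound activation plus 3 SD, cut at about 130% in these data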;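 note: 0% = background luminescence of wells with medium and substrate only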
#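 System – human U3A cells carrying STAT3-luciferase construct · Probe or stimulus – Interleukin-6, 33 ng/mL · Schedule – compound 1 h, then IL-6 6 h at 37 °C · Signal – luminescence from STAT3-driven luciferase reporter · Evaluation – percent of IL-6-only median luminescence · Benchmarks – IL-6-only high control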
# APP 5'UTR act: activators of APP 5'UTR luciferase reporter, primary screen, SH-SY5Y cells; SH-SY5Y APP 5'UTR luciferase reporter, luminescence; zero percent = DMSO vehicle wells; activation, % at 2 µM; actives 1% (n = 190,000); AID 1276, 2008;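 active = activation above a set limit, based on mean plus 3 SD of controls, cut at about 140% in these data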
# * hit, by the source's call; / = not tested or not shown.
SMILES,NF-kB neuron act,STAT1 act,STAT1 inh,STAT3 blocker,STAT3 act,APP 5'UTR act
COc1cc(/C=C/c2cc(C(F)(F)F)[nH]c(=O)n2)cc(OC)c1OC,1.3,56,46*,17,87,13
O=C(O)Cc1ccc(S(=O)(=O)Nc2ccccc2C(=O)O)cc1,1.1,89,12,27,85,-13
Cn1c(O)c(C2=c3ccccc3=NC2=O)sc1=Nc1ccc(Cl)cc1,5.2*,100,0,1,101,21
COC(=O)c1[nH]c2ccc(C)cc2c1NC(=O)CN1CCCc2ccccc21,0.75,92,9,-40,135*,14
CN(C)C(=O)CN(c1ccc(F)c(Cl)c1)S(C)(=O)=O,0.97,94,7,-38,135*,3
Cc1nn(-c2ccccc2)c(N)c1-c1ccccc1,2.6,113,-15,4,98,7
CN1CCN(/N=C/c2ccc(Br)cc2)CC1,2,129*,-32,3,100,28
CC1(C)CC(=O)/C(=C(/O)CCCN2C(=O)c3ccccc3C2=O)C(=NC(C)(C)C)C1,1.1,99,0,8,96,8
Cc1ccc(-c2nnc(Nc3ccccc3)o2)cc1,3.3,34,72*,101*,20,99
Cc1ccc(C(=O)/C=C2\NCCNC2=O)cc1,5*,131*,-33,11,93,109
O=C(N/N=C/c1ccc[nH]1)c1ccccc1[N+](=O)[O-],1.1,98,3,11,93,-3
Cc1ccc(NC(=O)Cn2nnc3ccccc32)cc1,0.94,126,-31,-23,121,57
COc1cccc(Nc2ncnc3nc[nH]c23)c1,1.8,106,-6,9,97,29
CCN1CCN(C(=O)c2ccc(Cn3c(=O)[nH]c4cc(OC)c(OC)cc4c3=O)cc2)CC1,0.79,103,-4,-4,101,3
CCOc1ncccc1C(=O)N(C)CC(=O)Nc1ccccc1SC,1,95,6,-15,109,13
Cc1ccc(N=C2NC(=O)/C(=C\c3ccsc3)S2)c(C)c1,4.4*,106,-7,-7,104,-18
O=C(O)c1ccc(Cl)c(S(=O)(=O)Nc2ccc3cn[nH]c3c2)c1,1.1,94,5,-33,135*,-1
O=C(c1ccc(S(=O)(=O)Nc2ccccc2)cc1)N1CCOCC1,1.3,110,-11,-3,105,-1
CCOc1cnc(-c2ccc(OC)cc2)o1,1.6,135*,-38,0,100,44
O=C(NNC(=O)C1CC2CCC1C2)c1sc2ccccc2c1Cl (configuration not stated),0.73,130*,-33,26,80,43
Cc1cccc(-c2noc(Cc3ccccc3)n2)c1,2.1,135*,-38,1,108,42
COc1ccc(NS(=O)(=O)c2cccc(NC(=O)CCS(=O)(=O)c3ccccc3)c2)cc1,0.85,93,7,8,93,-11
CCOC(=O)c1[nH]c2ccc(C)cc2c1N,3.5*,120,-20,-9,113,111
Cc1occc1C(=O)Nc1cccc([N+](=O)[O-])c1,1.3,102,-2,10,91,10
COC(=O)C1=C(C)NC(=O)NC1c1ccc(OC(=O)c2ccco2)cc1 (configuration not stated),1.2,102,-3,10,96,-10
SMILES,NF-kB neuron act,STAT1 act,STAT1 inh,STAT3 blocker,STAT3 act,APP 5'UTR act
O=C(COC(=O)CNC(=O)c1sc2ccccc2c1Cl)Nc1cc(Cl)cc(Cl)c1,1.3,99,1,6,98,-15
Cc1ccc(NC(=S)NNC(=O)c2nn(C)c(C)c2Cl)cc1,2.9,131*,-35,11,99,112
CC(=C/c1ccc(C(C)C)cc1)/C=N/NC(=O)Cn1nc(C)cc1C,1.1,105,-6,-7,106,0
Cc1ccccc1Cn1nnc(-c2ccc3c(c2)OCO3)n1,2,116,-20,4,99,15
Cc1cnc(NC(=O)CSc2ccccc2)s1,1.8,111,-12,4,101,24
Cc1sc(C(=O)Nc2ccc3ccccc3c2)cc1CC(=O)O,1.6,121,-25,6,105,-6
